Reference: ChEMBL document CHEMBL5661979, “Pharmacological inhibition of BMK1 suppresses tumor growth through promyelocytic leukemia protein” (Cancer Cell, 2010)

Assays:
Format in all cases: subcellular
[1] = target: Serine/threonine-protein kinase tousled-like 2 (Homo sapiens, UniProt Q86UE8); assay: Inhibition of TLK2 in human HeLa cells lysate pre incubated for 15 mins followed by ADP acyl phosphate probe addition and measured after 10 mins by LC-MS/MS analysis
[2] = target: T1, Mitogen-activated protein kinase kinase kinase kinase 2 (Homo sapiens) (UniProt Q12851); assay: Inhibition of GCK in human HeLa cells lysate at 50 uM pre incubated for 15 mins followed by ADP acyl phosphate probe addition and measured after 10 mins by LC-MS/MS analysis relative to control; settings: time 25.0 min
T1 sequence (whole entry): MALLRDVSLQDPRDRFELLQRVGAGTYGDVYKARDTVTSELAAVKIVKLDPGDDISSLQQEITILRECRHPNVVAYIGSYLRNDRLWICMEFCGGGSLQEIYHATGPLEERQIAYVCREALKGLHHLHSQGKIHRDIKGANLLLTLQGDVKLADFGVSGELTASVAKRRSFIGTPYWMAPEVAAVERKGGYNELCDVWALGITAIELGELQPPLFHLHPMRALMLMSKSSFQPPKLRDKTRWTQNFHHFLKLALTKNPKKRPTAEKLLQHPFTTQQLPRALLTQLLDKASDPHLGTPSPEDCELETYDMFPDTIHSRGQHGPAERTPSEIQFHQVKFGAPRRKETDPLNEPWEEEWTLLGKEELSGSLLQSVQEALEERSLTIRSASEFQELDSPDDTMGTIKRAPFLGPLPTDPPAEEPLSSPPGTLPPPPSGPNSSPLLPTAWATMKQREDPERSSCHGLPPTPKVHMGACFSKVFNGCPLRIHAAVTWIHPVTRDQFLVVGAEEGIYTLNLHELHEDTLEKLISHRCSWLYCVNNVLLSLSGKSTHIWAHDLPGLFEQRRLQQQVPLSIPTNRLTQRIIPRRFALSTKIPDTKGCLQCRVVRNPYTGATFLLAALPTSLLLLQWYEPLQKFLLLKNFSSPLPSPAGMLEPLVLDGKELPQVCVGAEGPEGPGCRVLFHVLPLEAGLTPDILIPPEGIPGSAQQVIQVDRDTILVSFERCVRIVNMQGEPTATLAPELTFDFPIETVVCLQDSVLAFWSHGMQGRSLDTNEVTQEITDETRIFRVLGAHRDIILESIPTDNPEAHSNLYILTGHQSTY

[3] = target: T2, Dual specificity mitogen-activated protein kinase kinase 5 (Homo sapiens) (UniProt Q13163); assay: Inhibition of MAP2K5 in human HeLa cells lysate at 10 uM pre incubated for 15 mins followed by ADP acyl phosphate probe addition and measured after 10 mins by LC-MS/MS analysis relative to control; settings: time 25.0 min
T2 sequence (whole entry): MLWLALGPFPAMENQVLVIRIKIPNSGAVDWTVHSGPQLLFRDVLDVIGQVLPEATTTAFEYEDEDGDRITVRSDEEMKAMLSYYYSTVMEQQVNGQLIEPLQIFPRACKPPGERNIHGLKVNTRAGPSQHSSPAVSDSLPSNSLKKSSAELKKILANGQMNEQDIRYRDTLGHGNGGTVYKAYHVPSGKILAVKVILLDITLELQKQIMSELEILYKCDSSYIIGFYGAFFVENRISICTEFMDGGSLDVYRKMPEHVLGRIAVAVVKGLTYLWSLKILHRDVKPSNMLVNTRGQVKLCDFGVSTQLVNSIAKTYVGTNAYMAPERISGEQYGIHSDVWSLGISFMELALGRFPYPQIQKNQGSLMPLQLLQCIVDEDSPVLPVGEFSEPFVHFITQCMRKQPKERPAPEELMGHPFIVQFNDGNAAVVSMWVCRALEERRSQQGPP

[4] = target: Peripheral plasma membrane protein CASK (Homo sapiens) (UniProt O14936); assay: Inhibition of CASK in human HeLa cells lysate at 2 uM pre incubated for 15 mins followed by ADP acyl phosphate probe addition and measured after 10 mins by LC-MS/MS analysis relative to control; settings: time 25.0 min
Sequence of Peripheral plasma membrane protein CASK (Homo sapiens) (O14936 whole entry, the tested form may be a part): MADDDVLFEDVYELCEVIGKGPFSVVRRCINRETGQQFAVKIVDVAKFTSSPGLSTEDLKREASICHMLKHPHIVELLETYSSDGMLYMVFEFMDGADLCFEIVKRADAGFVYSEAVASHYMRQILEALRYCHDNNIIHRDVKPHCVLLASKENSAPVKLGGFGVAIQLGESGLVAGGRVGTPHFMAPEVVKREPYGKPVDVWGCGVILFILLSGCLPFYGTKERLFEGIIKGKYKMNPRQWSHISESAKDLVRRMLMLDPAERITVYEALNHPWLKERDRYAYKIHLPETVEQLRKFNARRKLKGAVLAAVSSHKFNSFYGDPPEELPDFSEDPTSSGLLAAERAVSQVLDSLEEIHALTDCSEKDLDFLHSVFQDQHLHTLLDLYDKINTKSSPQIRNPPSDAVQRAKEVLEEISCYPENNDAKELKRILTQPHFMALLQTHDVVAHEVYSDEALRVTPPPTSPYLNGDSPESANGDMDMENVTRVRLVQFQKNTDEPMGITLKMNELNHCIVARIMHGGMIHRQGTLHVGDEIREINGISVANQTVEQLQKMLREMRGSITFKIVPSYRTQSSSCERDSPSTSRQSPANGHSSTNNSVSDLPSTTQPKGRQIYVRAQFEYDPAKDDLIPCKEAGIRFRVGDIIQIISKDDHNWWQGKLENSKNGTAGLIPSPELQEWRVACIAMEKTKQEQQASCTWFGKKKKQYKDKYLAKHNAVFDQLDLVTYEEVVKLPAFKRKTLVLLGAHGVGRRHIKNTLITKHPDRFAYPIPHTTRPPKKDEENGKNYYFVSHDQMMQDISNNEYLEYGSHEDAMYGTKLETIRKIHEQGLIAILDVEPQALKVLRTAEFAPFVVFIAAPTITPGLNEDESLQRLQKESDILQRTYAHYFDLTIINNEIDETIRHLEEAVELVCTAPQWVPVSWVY
Summary of the method: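 KiNativ profiling in HeLa lysate (5 mg/mL total protein). Lysate incubated 15 min with inhibitor at 50, 10, 2, 0.8 or 0 μM. ATP or ADP acylphosphate probe then added (5 μM final) and reacted 10 min. Reaction stopped with urea and analysed by targeted MS, using up to four fragment ions per kinase peptide-probe conjugate. % inhibition taken against untreated lysate. Run in duplicate.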

[5] = target: T3, Serine/threonine-protein kinase TAO2 (Homo sapiens) (UniProt Q9UL54); assay: Inhibition of TAO2 in human HeLa cells lysate at 2 uM pre incubated for 15 mins followed by ATP acyl phosphate probe addition and measured after 10 mins by LC-MS/MS analysis relative to control; settings: time 25.0 min
T3 sequence (whole entry): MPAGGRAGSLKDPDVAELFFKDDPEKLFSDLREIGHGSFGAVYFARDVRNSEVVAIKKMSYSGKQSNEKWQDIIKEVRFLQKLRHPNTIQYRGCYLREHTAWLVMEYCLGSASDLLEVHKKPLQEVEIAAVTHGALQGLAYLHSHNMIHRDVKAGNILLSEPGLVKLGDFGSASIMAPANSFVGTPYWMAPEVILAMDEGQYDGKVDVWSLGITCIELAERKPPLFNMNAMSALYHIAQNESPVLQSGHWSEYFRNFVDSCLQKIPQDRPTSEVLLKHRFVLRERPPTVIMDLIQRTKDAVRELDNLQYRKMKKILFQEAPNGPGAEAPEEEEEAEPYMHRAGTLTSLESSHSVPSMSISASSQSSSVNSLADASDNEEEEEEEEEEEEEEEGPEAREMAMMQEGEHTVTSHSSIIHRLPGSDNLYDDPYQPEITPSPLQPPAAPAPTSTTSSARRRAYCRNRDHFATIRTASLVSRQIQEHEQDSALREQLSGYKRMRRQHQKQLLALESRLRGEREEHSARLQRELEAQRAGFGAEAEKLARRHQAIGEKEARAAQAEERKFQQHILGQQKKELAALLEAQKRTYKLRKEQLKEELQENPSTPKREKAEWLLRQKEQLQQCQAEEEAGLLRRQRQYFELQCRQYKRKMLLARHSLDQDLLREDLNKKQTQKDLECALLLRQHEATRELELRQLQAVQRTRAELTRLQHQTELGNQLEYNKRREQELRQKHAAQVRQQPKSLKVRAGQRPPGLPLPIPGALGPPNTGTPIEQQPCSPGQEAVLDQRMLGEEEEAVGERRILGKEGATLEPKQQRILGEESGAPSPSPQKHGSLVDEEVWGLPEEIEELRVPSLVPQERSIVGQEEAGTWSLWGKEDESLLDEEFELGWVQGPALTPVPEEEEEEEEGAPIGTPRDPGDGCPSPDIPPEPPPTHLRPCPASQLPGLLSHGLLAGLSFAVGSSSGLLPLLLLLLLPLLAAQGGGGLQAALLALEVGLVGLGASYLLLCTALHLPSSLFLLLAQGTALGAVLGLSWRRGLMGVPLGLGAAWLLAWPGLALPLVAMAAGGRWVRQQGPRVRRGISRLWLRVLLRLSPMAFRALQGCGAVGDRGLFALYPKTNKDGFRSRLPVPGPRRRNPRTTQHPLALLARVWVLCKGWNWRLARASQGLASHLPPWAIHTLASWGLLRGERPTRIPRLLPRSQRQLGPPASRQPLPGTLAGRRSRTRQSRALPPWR

Sequence of Serine/threonine-protein kinase tousled-like 2 (Q86UE8 whole entry): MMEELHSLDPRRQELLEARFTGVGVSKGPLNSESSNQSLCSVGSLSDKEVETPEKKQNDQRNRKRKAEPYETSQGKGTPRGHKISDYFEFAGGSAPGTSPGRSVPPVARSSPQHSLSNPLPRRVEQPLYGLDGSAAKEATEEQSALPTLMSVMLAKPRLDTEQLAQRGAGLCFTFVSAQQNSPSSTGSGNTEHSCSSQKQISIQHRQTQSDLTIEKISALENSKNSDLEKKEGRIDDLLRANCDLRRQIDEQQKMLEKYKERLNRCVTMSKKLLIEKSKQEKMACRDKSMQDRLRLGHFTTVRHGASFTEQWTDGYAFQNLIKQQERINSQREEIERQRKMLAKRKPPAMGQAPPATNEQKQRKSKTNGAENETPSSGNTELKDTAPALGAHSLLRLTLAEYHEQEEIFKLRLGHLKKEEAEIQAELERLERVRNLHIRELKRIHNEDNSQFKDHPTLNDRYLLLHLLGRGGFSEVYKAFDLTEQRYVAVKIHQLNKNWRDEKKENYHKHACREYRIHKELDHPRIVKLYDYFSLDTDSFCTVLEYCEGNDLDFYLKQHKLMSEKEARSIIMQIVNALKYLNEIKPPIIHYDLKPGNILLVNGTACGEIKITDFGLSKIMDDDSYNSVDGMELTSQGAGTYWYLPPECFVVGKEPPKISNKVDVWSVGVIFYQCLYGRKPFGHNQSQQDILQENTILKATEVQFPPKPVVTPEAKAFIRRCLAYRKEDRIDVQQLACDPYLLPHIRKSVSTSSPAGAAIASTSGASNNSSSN

CCOc1cc(N2CCC(O)CC2)ccc1Nc1ncc2c(n1)N(C)c1ccccc1C(=O)N2C
IC50 [1]: > 50 µM | inhibition [2]: 34.5% | inhibition [3]: -9.9% | inhibition [4]: 12.1% | inhibition [5]: -8.5%
